# Results from ChEMBL document CHEMBL1149323, “Synthesis and evaluation of dihydropyrroloquinolines that selectively antagonize P-glycoprotein” (J Med Chem, 2004).
# “And” between values parts separate entries of the source, which are not always exact repeats. Equal entries are not always repeated.
# Assays:
# [1] = Compound was evaluated for broad range of antagonistic activity against multi drug resistance-related protein (MRP) value expressed as IC20; format: functional; set-up: unit not given here
# [2] = target: T1, ATP-dependent translocase ABCB1 (Homo sapiens, UniProt P08183); test: Compound was evaluated for broad range of antagonistic activity against P-glycoprotein (Pgp) value expressed as IC20; format: functional
# [3] = tested on: MCF-7 (Homo sapiens); test: Toxicity against MCF-7 cells
# [4] = tested on: MCF7; test: Toxicity was determined against of MCF-7 cells at a dose of 10 ug/mL; format: cell-based; details: human
# Method in brief: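 Drug-sensitive MCF-7 cells exposed to 10 μg/mL compound for 48 h, in triplicate, with 1% ethanol solvent controls. Percentage of cells killed = percentage decrease in sulforhodamine B binding (570 nm) relative to control cultures.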
# [5] = target: T1, ATP-dependent translocase ABCB1; test: Pgp antagonism was determined percentage of NCI/ADR cells surviving in the absence of vinblastine/percentage of NCI/ADR cells surviving in the presence of vinblastine; format: functional, cell-based
# Method in brief: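 Modulator at 10 μg/mL tested with or without 50 nM vinblastine for 48 h, in triplicate. Survival read by sulforhodamine B at 570 nm against ethanol (1%) controls. Score = % survival without vinblastine / % survival with vinblastine.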
# [6] = Ratio of the Pgp to that of MRP1 was determined; format: functional
# [7] = target: Multidrug resistance-associated protein 1 (Homo sapiens, UniProt P33527); test: MRP1 antagonism was determined percentage of MCF-7/VP cells surviving in the absence of vincristine/percentage of MCF-7/VP cells surviving in the presence of vincristine; format: functional
# Method in brief: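 MCF-7/VP cells in RPMI 1640 with 10% FBS. Modulator at 10 μg/mL tested with or without 1 nM vincristine for 48 h, in triplicate. Sulforhodamine B read-out at 570 nm. Score = % survival without vincristine / % survival with vincristine; a score above 1.0 indicates chemosensitization.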
# [8] = tested on: Mus musculus; test: In vivo tumor growth inhibition in mice when […] at a day 15; format: functional
# Method in brief: (§1)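 Balb/c female mice, 6–8 weeks old, with 10^6 JC murine mammary adenocarcinoma cells injected subcutaneously in the right hind quarter. Treatment began once tumors were palpable (day 1), five mice per group. Dosing on days 1, 5 and 9: 100 mg/kg i.p. PGP-4008·HCl with or without 5 mg/kg doxorubicin. Caliper volumes calculated as (L×W²)/2 through day 15; unpaired t-test with Welch correction.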
# [9] = tested on: Mus musculus; test: In vivo tumor growth inhibition in mice when […] at a day 1; format: functional; method in brief: as §1
# [10] = tested on: Mus musculus; test: In vivo tumor growth inhibition in mice when administered subcutaneously at a day 5; format: functional; details: in the assay text read “intraperitoneally” for “subcutaneously”; method in brief: as §1
# [11] = tested on: Mus musculus; test: In vivo tumor growth inhibition in mice when administered […] at a day 12; format: functional; method in brief: as §1
# [12] = tested on: Mus musculus; test: In vivo tumor growth inhibition in mice when administered […] at a day 9; format: functional; method in brief: as §1
# T1 sequence (P08183 whole entry): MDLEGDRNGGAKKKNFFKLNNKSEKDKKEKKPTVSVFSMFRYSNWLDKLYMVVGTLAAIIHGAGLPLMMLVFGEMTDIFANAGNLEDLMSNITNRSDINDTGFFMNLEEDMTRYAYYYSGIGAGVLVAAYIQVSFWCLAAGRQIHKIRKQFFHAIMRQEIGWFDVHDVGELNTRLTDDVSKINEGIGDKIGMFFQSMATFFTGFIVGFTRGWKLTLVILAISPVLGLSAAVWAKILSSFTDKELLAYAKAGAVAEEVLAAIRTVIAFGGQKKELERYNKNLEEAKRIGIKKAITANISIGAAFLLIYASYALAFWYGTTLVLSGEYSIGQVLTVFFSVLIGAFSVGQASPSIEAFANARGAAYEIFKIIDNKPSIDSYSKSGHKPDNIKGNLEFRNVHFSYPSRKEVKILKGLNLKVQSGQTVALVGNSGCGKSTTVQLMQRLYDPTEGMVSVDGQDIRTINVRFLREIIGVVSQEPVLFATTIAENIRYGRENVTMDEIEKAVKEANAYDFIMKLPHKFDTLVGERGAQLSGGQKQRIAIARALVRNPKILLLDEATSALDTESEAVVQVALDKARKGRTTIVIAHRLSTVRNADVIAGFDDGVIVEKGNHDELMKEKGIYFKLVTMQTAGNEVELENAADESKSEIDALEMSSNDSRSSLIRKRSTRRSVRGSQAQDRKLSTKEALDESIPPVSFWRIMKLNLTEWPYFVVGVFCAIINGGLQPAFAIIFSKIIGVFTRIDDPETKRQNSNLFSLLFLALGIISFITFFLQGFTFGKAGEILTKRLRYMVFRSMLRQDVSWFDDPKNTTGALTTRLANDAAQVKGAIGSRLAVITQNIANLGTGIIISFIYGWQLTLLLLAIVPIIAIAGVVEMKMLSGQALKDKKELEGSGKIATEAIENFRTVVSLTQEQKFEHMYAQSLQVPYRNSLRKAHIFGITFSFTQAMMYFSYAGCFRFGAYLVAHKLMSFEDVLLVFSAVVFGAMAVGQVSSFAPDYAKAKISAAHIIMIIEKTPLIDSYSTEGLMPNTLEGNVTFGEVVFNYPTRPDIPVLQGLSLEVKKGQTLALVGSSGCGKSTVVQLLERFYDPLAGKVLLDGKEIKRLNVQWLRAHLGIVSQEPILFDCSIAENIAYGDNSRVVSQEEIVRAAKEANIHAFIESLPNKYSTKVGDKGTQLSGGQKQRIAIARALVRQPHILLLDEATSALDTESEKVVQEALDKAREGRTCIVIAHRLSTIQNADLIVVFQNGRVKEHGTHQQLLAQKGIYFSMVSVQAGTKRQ
# Sequence of Multidrug resistance-associated protein 1 (P33527 whole entry): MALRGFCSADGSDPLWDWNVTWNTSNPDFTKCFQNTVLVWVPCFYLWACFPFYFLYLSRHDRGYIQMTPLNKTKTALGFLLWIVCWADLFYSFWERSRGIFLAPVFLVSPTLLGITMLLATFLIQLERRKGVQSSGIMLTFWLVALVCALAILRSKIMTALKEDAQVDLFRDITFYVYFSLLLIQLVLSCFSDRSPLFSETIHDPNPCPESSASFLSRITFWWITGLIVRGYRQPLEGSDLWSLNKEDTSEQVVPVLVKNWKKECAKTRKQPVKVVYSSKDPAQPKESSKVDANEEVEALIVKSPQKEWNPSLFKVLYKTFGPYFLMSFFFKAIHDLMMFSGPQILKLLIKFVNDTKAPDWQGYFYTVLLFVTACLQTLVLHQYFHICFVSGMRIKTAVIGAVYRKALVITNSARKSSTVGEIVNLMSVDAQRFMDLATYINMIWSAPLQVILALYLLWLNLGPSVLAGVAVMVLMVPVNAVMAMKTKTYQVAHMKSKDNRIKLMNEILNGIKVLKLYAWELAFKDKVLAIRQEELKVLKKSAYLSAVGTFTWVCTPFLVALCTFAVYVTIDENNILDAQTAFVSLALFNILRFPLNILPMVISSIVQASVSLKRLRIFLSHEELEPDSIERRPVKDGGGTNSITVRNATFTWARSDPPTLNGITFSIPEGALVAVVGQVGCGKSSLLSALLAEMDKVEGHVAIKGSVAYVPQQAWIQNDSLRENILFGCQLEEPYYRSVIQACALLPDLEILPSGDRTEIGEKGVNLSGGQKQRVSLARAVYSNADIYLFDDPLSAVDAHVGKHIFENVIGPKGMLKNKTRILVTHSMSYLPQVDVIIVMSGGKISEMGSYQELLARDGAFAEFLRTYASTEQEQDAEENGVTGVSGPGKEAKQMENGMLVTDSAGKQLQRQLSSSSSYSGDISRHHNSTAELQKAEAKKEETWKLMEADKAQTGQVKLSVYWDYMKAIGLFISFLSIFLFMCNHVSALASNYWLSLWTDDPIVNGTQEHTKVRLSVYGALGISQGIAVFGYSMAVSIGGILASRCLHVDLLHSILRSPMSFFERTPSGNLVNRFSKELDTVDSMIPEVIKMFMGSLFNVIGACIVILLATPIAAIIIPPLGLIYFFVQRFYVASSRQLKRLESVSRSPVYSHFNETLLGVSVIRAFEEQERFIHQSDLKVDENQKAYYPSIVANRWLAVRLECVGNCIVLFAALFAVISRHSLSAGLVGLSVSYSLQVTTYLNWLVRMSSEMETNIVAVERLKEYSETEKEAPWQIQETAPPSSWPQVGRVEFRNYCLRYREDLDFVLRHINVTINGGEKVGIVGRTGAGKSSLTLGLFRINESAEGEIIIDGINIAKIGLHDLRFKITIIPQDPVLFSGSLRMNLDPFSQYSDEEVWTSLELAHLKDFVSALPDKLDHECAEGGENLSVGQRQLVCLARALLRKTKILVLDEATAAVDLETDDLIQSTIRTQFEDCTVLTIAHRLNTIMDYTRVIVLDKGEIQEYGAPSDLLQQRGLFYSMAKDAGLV
Structure (SMILES),Toxicity [4],Ratio [5],Ratio [6],Ratio [7],also measured
O=C(Nc1c2c(nc3ccccc13)N(Cc1ccccc1)CC2)c1c(F)ccc(F)c1F,–,–,–,–,Activity [1]: 1; Activity [2]: 3.1; Toxicity [3]: > 58 µM
CN1CCN(CC(=O)Nc2c3c(nc4ccccc24)N(Cc2ccccc2)CC3)CC1,21%,7.5,6.8,1.1,–
Fc1ccc(CNc2c3c(nc4ccccc24)N(Cc2ccccc2)CC3)cc1,–,–,–,–,Activity [1]: 0.7; Activity [2]: 1.3; Toxicity [3]: > 65 µM
O=C(Nc1c2c(nc3ccccc13)N(Cc1ccccc1)CC2)c1ccc(F)c(C(F)(F)F)c1,–,–,–,–,Activity [1]: 0.9; Activity [2]: 4.9; Toxicity [3]: 19 µM
COc1cc(CNc2c3c(nc4ccccc24)N(Cc2ccccc2)CC3)cc(OC)c1,–,–,–,–,Activity [1]: 0.9; Activity [2]: 1.4; Toxicity [3]: 47 µM
CN1CCc2c1nc1ccccc1c2NC(=O)C12CC3CC(CC(C3)C1)C2,29%,4.7,5.2,0.9,–
Nc1c2c(nc3cc(Br)ccc13)N(C1CCCCC1)CC2,99%,1,1,1,–
CN1CCc2c1nc1ccccc1c2NC(=O)CN1CCCCC1,51%,4.1,3.4,1.2,–
CC(C)(C)c1cc(CCC(=O)Nc2c3c(nc4ccccc24)N(Cc2ccccc2)CC3)cc(C(C)(C)C)c1O,50%,13.2,11,1.2,–
Cc1cc(C)c2c(N)c3c(nc2c1)N(Cc1ccccc1)CC3,49%,3.6,2.6,1.4,–
Nc1c2c(nc3ccccc13)N(c1ccccc1)CC2,52%,2.7,2.5,1.1,–
CN1CCc2c1nc1cc(Br)ccc1c2N,94%,1.3,0.8,1.6,–
CCCCN(CCCC)CC(=O)Nc1c2c(nc3ccccc13)N(C)CC2,50%,4.2,3.2,1.3,–
COc1cccc2c1C(=O)c1c(O)c3c(c(O)c1C2=O)C[C@@](O)(C(=O)CO)C[C@@H]3O[C@H]1C[C@H](N)[C@H](O)[C@H](C)O1.O=C(Cc1ccccc1)Nc1c2c(nc3ccccc13)N(Cc1ccccc1)CC2,–,–,–,–,Tumor volume [8]: 670 mm**3; Tumor volume [9]: 390 mm**3; Tumor volume [10]: 470 mm**3; Tumor volume [11]: 560 mm**3; Tumor volume [12]: 520 mm**3
CCN(CC)CC(=O)Nc1c2c(nc3ccccc13)N(C)CC2,30%,6,5,1.2,–
CN1CCc2c1nc1ccccc1c2NC(=O)CNCCc1ccc(O)cc1,21%,1.7,1.2,1.4,–
CN1CCc2c1nc1ccccc1c2NC(=O)Cc1ccccc1,–,–,5.6,–,–
Nc1c2c(nc3ccccc13)N(Cc1ccccc1)CC2,47%,3.1,3.1,1,Activity [1]: 1; Activity [2]: 1; Toxicity [3]: 6.2 µM
CC(C)NCC(=O)Nc1c2c(nc3ccccc13)N(C)CC2,39%,1.8,1.3,1.4,–

Structure (SMILES),Toxicity [4],Ratio [5],Ratio [6],Ratio [7],also measured
CCOC(=O)CNc1c2c(nc3ccccc13)N(Cc1ccccc1)CC2,–,–,–,–,Activity [1]: 0.9; Activity [2]: 0.9; Toxicity [3]: 33 µM
CN1CCc2c1nc1ccccc1c2NC(=O)CCc1cc(C(C)(C)C)c(O)c(C(C)(C)C)c1,99%,1,1,1,–
CN1CCc2c1nc1ccccc1c2/N=C(/c1ccccc1)N1CCCCC1,58%,2.4,2.4,1,–
O=C(Nc1c2c(nc3ccccc13)N(Cc1ccccc1)CC2)c1c(F)cccc1C(F)(F)F,–,–,–,–,Activity [1]: 0.9; Activity [2]: 2.5; Toxicity [3]: 13 µM
CCCCN1CCc2c1nc1cc(Br)ccc1c2N,98%,1.1,1.1,1,–
O=C(CN1CCCCC1)Nc1c2c(nc3ccccc13)N(Cc1ccccc1)CC2,0%,18,16,1.1,Activity [1]: 1; Activity [2]: 9; Toxicity [3]: 14 µM
CN1CCc2c1nc1ccccc1c2NC(=O)CNC(C)(C)C,28%,3.2,2.7,1.2,–
CC(C)(C)NCC(=O)Nc1c2c(nc3ccccc13)N(Cc1ccccc1)CC2,29%,12,13,0.9,–
CCN(CC)CC(=O)Nc1c2c(nc3ccccc13)N(Cc1ccccc1)CC2,14%,15,15,1,–
Fc1cccc(CNc2c3c(nc4ccccc24)N(Cc2ccccc2)CC3)c1,–,–,–,–,Activity [1]: 0.7; Activity [2]: 1.2; Toxicity [3]: > 65 µM
CC(C)NCC(=O)Nc1c2c(nc3ccccc13)N(Cc1ccccc1)CC2,45%,13,13,1,–
CCC(=O)Nc1c2c(nc3ccccc13)N(C)CC2,–,–,1.6,–,–
Cc1ccc2nc3c(c(N)c2c1)CCN3Cc1ccccc1,81%,1.5,1.3,1.2,–
Nc1c2c(nc3cc(Br)ccc13)N(Cc1ccccc1)CC2,94%,1.7,1.3,1.3,–
O=C(Nc1c2c(nc3ccccc13)N(Cc1cccc(Cl)c1)CC2)C12CC3CC(CC(C3)C1)C2,33%,1.2,1,1.2,–
Cc1ccc2c(N)c3c(nc2c1)N(Cc1ccccc1)CC3,77% and 98%,1.6 and 0.7,0.9 and 0.7,1.7 and 1,–
Nc1c2c(nc3ccccc13)N(C1CCCCC1)CC2,97%,0.8,1.3,0.6,–
COc1cccc2c1C(=O)c1c(O)c3c(c(O)c1C2=O)C[C@@](O)(C(=O)CO)C[C@@H]3O[C@H]1C[C@H](N)[C@H](O)[C@H](C)O1 [DOXORUBICIN],–,–,–,–,Tumor volume [8]: 1680 mm**3; Tumor volume [9]: 430 mm**3; Tumor volume [10]: 520 mm**3; Tumor volume [11]: 1210 mm**3; Tumor volume [12]: 860 mm**3
